# In ChEMBL document CHEMBL4145521, “Regioselective synthesis of 3,4-diaryl-5-unsubstituted isoxazoles, analogues of natural cytostatic combretastatin A4” (Eur J Med Chem, 2018):
# How the values were obtained:
# Assay type in all cases: functional
# [1] = system: KM12; experiment: Cytotoxicity against human KM12 cells assessed as cell growth at 100 uM incubated for 48 hrs by sulforhodamine B assay relative to control; conditions: KM12, 48 h, read-out: Activity
# [2] = system: A498; experiment: Cytotoxicity against human A498 cells assessed as cell growth at 0.01 uM incubated for 48 hrs by sulforhodamine B assay relative to control; conditions: A498, 48 h, read-out: Activity
# [3] = system: SK-MEL-5; experiment: Cytotoxicity against human SK-MEL-5 cells assessed as cell growth at 1 uM incubated for 48 hrs by sulforhodamine B assay relative to control; conditions: SK-MEL-5, 48 h, read-out: Activity
# [4] = system: MDA-MB-435; experiment: Cytotoxicity against human MDA-MB-435 cells assessed as cell growth at 100 uM incubated for 48 hrs by sulforhodamine B assay relative to control; conditions: MDA-MB-435, 48 h, read-out: Activity
# [5] = system: HL-60(TB); experiment: Cytotoxicity against human HL-60(TB) cells assessed as cell growth at 10 uM incubated for 48 hrs by sulforhodamine B assay relative to control; conditions: HL-60, 48 h, read-out: Activity
# [6] = system: DU-145; experiment: Cytotoxicity against human DU145 cells incubated for 48 hrs by sulforhodamine B assay; conditions: DU-145, 48 h
# [7] = system: LOX IMVI; experiment: Cytotoxicity against human LOXIMVI cells assessed as cell growth at 0.01 uM incubated for 48 hrs by sulforhodamine B assay relative to control; conditions: read-out: Activity
# [8] = system: HL-60(TB); experiment: Cytotoxicity against human HL-60(TB) cells assessed as cell growth at 1 uM incubated for 48 hrs by sulforhodamine B assay relative to control; conditions: HL-60, 48 h, read-out: Activity
# [9] = system: BT-549; experiment: Cytotoxicity against human BT549 cells assessed as cell growth at 10 uM incubated for 48 hrs by sulforhodamine B assay relative to control; conditions: BT-549, 48 h, read-out: Activity
# [10] = system: CAKI-1; experiment: Cytotoxicity against human Caki1 cells assessed as cell growth at 10 uM incubated for 48 hrs by sulforhodamine B assay relative to control; conditions: CAKI-1, 48 h, read-out: Activity
# [11] = system: U-251; experiment: Cytotoxicity against human U251 cells assessed as cell growth at 100 uM incubated for 48 hrs by sulforhodamine B assay relative to control; conditions: U-251, 48 h, read-out: Activity
# [12] = system: RPMI-8226; experiment: Cytotoxicity against human RPMI8226 cells assessed as cell growth at 1 uM incubated for 48 hrs by sulforhodamine B assay relative to control; conditions: RPMI-8226, 48 h, read-out: Activity
# [13] = system: KM12; experiment: Cytotoxicity against human KM12 cells assessed as cell growth at 0.01 uM incubated for 48 hrs by sulforhodamine B assay relative to control; conditions: KM12, 48 h, read-out: Activity
# [14] = system: MCF7; experiment: Cytotoxicity against human MCF7 cells assessed as cell growth at 10 uM incubated for 48 hrs by sulforhodamine B assay relative to control; conditions: MCF7, 48 h, read-out: Activity
# [15] = system: NCI-H322M; experiment: Cytotoxicity against human NCI-H322M cells assessed as cell growth at 0.1 uM incubated for 48 hrs by sulforhodamine B assay relative to control; conditions: read-out: Activity
# [16] = system: Malme-3M; experiment: Cytotoxicity against human MALME-3M cells incubated for 48 hrs by sulforhodamine B assay
# [17] = system: CCRF-CEM; experiment: Cytotoxicity against human CCRF-CEM cells assessed as cell growth at 100 uM incubated for 48 hrs by sulforhodamine B assay relative to control; conditions: read-out: Activity
# [18] = system: HCT-15; experiment: Cytotoxicity against human HCT15 cells assessed as cell growth at 100 uM incubated for 48 hrs by sulforhodamine B assay relative to control; conditions: HCT-15, 48 h, read-out: Activity
# [19] = system: RPMI-8226; experiment: Cytotoxicity against human RPMI8226 cells assessed as cell growth at 10 uM incubated for 48 hrs by sulforhodamine B assay relative to control; conditions: RPMI-8226, 48 h, read-out: Activity
# [20] = system: OVCAR-3; experiment: Cytotoxicity against human OVCAR3 cells assessed as cell growth at 0.01 uM incubated for 48 hrs by sulforhodamine B assay relative to control; conditions: OVCAR-3, 48 h, read-out: Activity
# [21] = system: Malme-3M; experiment: Cytotoxicity against human MALME-3M cells assessed as cell growth at 1 uM incubated for 48 hrs by sulforhodamine B assay relative to control; conditions: read-out: Activity
# [22] = system: SW-620; experiment: Cytotoxicity against human SW620 cells assessed as cell growth at 100 uM incubated for 48 hrs by sulforhodamine B assay relative to control; conditions: SW-620, 48 h, read-out: Activity
# [23] = system: SF-295; experiment: Cytotoxicity against human SF295 cells incubated for 48 hrs by sulforhodamine B assay; conditions: SF-295, 48 h
# [24] = system: TK-10; experiment: Cytotoxicity against human TK10 cells incubated for 48 hrs by sulforhodamine B assay; conditions: TK-10, 48 h
# [25] = system: SK-MEL-2; experiment: Cytotoxicity against human SK-MEL-2 cells assessed as cell growth at 10 uM incubated for 48 hrs by sulforhodamine B assay relative to control; conditions: SK-MEL-2, 48 h, read-out: Activity
# [26] = system: HL-60(TB); experiment: Cytotoxicity against human HL-60(TB) cells assessed as cell growth at 0.1 uM incubated for 48 hrs by sulforhodamine B assay relative to control; conditions: HL-60, 48 h, read-out: Activity
# [27] = system: OVCAR-5; experiment: Cytotoxicity against human OVCAR5 cells assessed as cell growth at 1 uM incubated for 48 hrs by sulforhodamine B assay relative to control; conditions: OVCAR-5, 48 h, read-out: Activity
# [28] = system: Paracentrotus lividus; experiment: Antimitotic activity against Paracentrotus lividus embryo assessed as cleavage alteration measured at 2.5 hrs post fertilization by light microscopy
# Method in brief: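 Sea urchin eggs were fertilized with diluted sperm and cultured at room temperature in filtered seawater with paddle agitation (60 rpm), at up to 2000 embryos/mL. The effective threshold concentration causing cleavage alteration, death before hatching or full mitotic arrest was scored in duplicate.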
# [29] = system: NCI-H322M; experiment: Cytotoxicity against human NCI-H322M cells incubated for 48 hrs by sulforhodamine B assay
# [30] = system: T47D; experiment: Cytotoxicity against human T47D cells assessed as cell growth at 0.01 uM incubated for 48 hrs by sulforhodamine B assay relative to control; conditions: read-out: Activity
# [31] = system: NCI-H522; experiment: Cytotoxicity against human NCI-H522 cells assessed as cell growth at 10 uM incubated for 48 hrs by sulforhodamine B assay relative to control; conditions: NCI-H522, 48 h, read-out: Activity
# [32] = read-out: LC50 (the source's name)
# [33] = read-out: pLC50 (the source's name) (converted)
smiles,measurement,setting,value
COc1ccc(-c2nocc2-c2cc(OC)c(OC)c(OC)c2)cc1,growth at 100 µM,[1],-45%
same,growth at 0.01 µM,[2],73%
same,growth at 1 µM,[3],29%
same,growth at 100 µM,[4],-9%
same,growth at 10 µM,[5],-8%
same,GI50,[6]; read-out: GI50,0.244 µM
same,CC50,[6]; [32],> 100 µM
same,TGI,[6]; read-out: TGI,> 100 µM
same,GI50,[6]; read-out: pGI50 (converted),0.245 µM
same,CC50,[6]; [33],> 100 µM
same,TGI,[6]; read-out: pTGI,> 100 µM
same,growth at 0.01 µM,[7],94%
same,growth at 1 µM,[8],-17%
same,growth at 10 µM,[9],9%
same,growth at 10 µM,[10],36%
same,growth at 100 µM,[11],-4%
same,growth at 1 µM,[12],32%
same,growth at 0.01 µM,[13],92%
same,growth at 10 µM,[14],14%
same,growth at 0.1 µM,[15],76%
same,LC50 (concentration killing 50% of cells),[16]; read-out: LC50,> 100 µM
same,TGI,[16]; read-out: TGI,45.5 µM
same,LC50 (concentration killing 50% of cells),[16]; read-out: pLC50 (converted),> 100 µM
same,TGI,[16]; read-out: pTGI (converted),45.7 µM
same,growth at 100 µM,[17],4%
same,growth at 100 µM,[18],1%
same,growth at 10 µM,[19],16%
same,growth at 0.01 µM,[20],100%
same,growth at 1 µM,[21],46%
same,growth at 100 µM,[22],7%
same,GI50,[23]; read-out: GI50,0.0505 µM
same,CC50,[23]; [32],> 100 µM
same,TGI,[23]; read-out: TGI,13.1 µM
same,GI50,[23]; read-out: pGI50 (converted),0.0501 µM
same,CC50,[23]; [33],> 100 µM
same,TGI,[23]; read-out: pTGI (converted),13.2 µM
same,GI50,[24]; read-out: GI50,0.0792 µM
same,CC50,[24]; [32],> 100 µM
same,TGI,[24]; read-out: TGI,43.1 µM
same,GI50,[24]; read-out: pGI50 (converted),0.0794 µM
same,CC50,[24]; [33],> 100 µM
same,TGI,[24]; read-out: pTGI (converted),42.7 µM
same,growth at 10 µM,[25],43%
same,growth at 0.1 µM,[26],25%
same,growth at 1 µM,[27],53%
same,EC,[28],0.01 µM
same,GI50,[29]; read-out: GI50,0.737 µM
same,LC50,[29]; read-out: LC50,> 100 µM
same,TGI,[29]; read-out: TGI,> 100 µM
same,GI50,[29]; read-out: pGI50 (converted),0.741 µM
same,LC50,[29]; read-out: pLC50 (converted),> 100 µM
same,TGI,[29]; read-out: pTGI,> 100 µM
same,growth at 0.01 µM,[30],81%
same,growth at 10 µM,[31],-6%
